Data set [1] deals with Beta-2 adrenergic receptor (Canis lupus familiaris, UniProt P54833). Briefly: In vitro Beta-2 adrenergic receptor affinity in partially purified membrane fractions from canine lung tissue using […]dihydroalprenolol (4.5 nM). It counts as cell membranes.
Data set [2] is filed under the species Canis familiaris. Briefly: In vitro electrophysiological activity in isolated canine cardiac Purkinje fibers using standard microelectrode technique. It counts as functional, Canis lupus familiaris, Purkinje fiber. The method in brief: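 Canine cardiac Purkinje fibers studied with standard intracellular microelectrodes. C20APD95 is the concentration raising action potential duration at 95% repolarization by 20% over control. Reported as the log mean of n experiments with the range.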

Data set [3] has as its system Canis familiaris. Briefly: In vivo cardiac output in anesthetized dog at 30 mg/kg. It counts as functional, Canis lupus familiaris. The method in brief: (§1)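 Pentobarbital-anesthetized mongrel dogs, 30 min stabilization. Cumulative iv doses of 3, 10 and 30 mg/kg, each over 5 min, monitored every 5 min for 15 min. Percent change ± SEM from control at 15 min after the 30 mg/kg dose; n = 4.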

The test system of data set [4] is Canis familiaris. Kind of data set: In vivo heart rate in anesthetized dog at 30 mg/kg. It counts as functional, Canis lupus familiaris. Summed up: as §1
In data set [5] the test system is Canis familiaris. Briefly: In vivo PES efficacy in conscious dogs (iv). The following applies: Canis lupus familiaris, read-out: MED. It counts as functional. The method in brief: (§2)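 Mongrel dogs with surgically produced occlusion/reperfusion infarction, studied conscious 3–8 days later. Two control arrhythmias induced by programmed electrical stimulation before iv drug; SVT ended by burst pacing, VF by DC countershock. Counted effective if noninducible after drug.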

For data set [6], the system named is Canis familiaris. Briefly: In vivo left ventricular contractility change in anesthetized dog at 30 mg/kg. It counts as functional, Canis lupus familiaris, Heart left ventricle. The method in brief:
as §1

The subject of data set [7] is Canis familiaris. Kind of data set: In vivo mean arterial pressure in anesthetized dog at 30 mg/kg. It counts as functional, Canis lupus familiaris, Artery. The method in brief:
as §1

The subject of data set [8] is Canis familiaris. Briefly: In vivo total peripheral resistance in anesthetized dog at 30 mg/kg. The class given is functional, Canis lupus familiaris. Summed up:
as §1

For data set [9], the system named is Canis familiaris. Briefly: In vivo coronary flow in anesthetized dog at 30 mg/kg. The class given is functional, Canis lupus familiaris. Summed up:
as §1

The subject of data set [10] is Canis familiaris. Briefly: In vivo PES efficacy in 8 conscious dogs (PES programmed electrical stimulation protocol). It counts as functional, Canis lupus familiaris. Summed up: as §2
In data set [11] the test system is Canis familiaris. Briefly: In vivo efficacy against halothane/epinephrine induced arrhythmias in 4 anesthetized dogs at 1 mg/kg. It counts as functional, Canis lupus familiaris. Summed up:
(§3)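 Mongrel dogs under thiopental, ventilated with 1.5 vol% halothane in O2. After 15–30 min stabilization, drug given iv over 10 min. After 20 min equilibration, epinephrine infused at 1.5 µg/kg/min for 15 min. Effective if SVT/VF could not be induced.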

The subject of data set [12] is Canis familiaris. Kind of data set: In vivo isoproterenol response in conscious dogs at 0.3 mg/kg. The class given is functional, Canis lupus familiaris. Summed up:
(§4)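 Conscious mongrel dogs (n = 4) with lead II ECG. Isoproterenol given iv (0.04, 0.08, 0.16 µg/kg) before and after cumulative compound doses of 0.3–10.0 mg/kg. Percent change from the control heart-rate response to 0.08 µg/kg isoproterenol, ± SEM.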

The test system of data set [13] is Canis familiaris. Briefly: In vivo isoproterenol response in conscious dogs at 1.0 mg/kg. The class given is functional, Canis lupus familiaris. Summed up:
as §4

In data set [14] the test system is Canis familiaris. Briefly: In vivo isoproterenol response in conscious dogs at 10.0 mg/kg. The class given is functional, Canis lupus familiaris. Summed up:
as §4

Data set [15] has as its system Canis familiaris. Kind of data set: In vivo isoproterenol response in conscious dogs at 3.0 mg/kg. It counts as functional, Canis lupus familiaris. Summed up:
as §4

The species named for data set [16] is Mustela putorius furo. Briefly: In vitro contractile function in isolated ferret papillary muscle at 10 uM. The class given is functional, Muscle tissue. Summed up:
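Isolated ferret papillary muscle exposed to drug at 10 μM. Read-out is percent change in contractile force from the control value. Reported as the average of n experiments with the range.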

Data set [17] has as its target Phosphodiesterase; PDE3 & PDE4 (Homo sapiens) (UniProt P27815+Q14432+Q08499+Q07343+Q13370+Q08493). Briefly: Inhibition of canine cardiac particulate cAMP phosphodiesterase. The class given is protein assay. The following applies: Canis lupus familiaris; target entry is the homologue from another species; concentration not given here. Summed up: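 Particulate cAMP phosphodiesterase fraction from dog heart; inhibition measured at 100 μM.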

Data set [18] can be described thus: Compound was evaluated for half life. The class given is ADME.
In data set [19] the test system is Canis familiaris. Kind of data set: In vivo efficacy against halothane/epinephrine induced arrhythmias in 4 anesthetized dogs at 0.3 mg/kg. It counts as functional, Canis lupus familiaris. The method in brief: as §3
Data set [20] can be described thus: Bioavailability after oral administration of 3 mg/kg to dogs. It counts as ADME, organism-based, Canis lupus familiaris. Particulars: dog, in vivo.
For data set [21], the system named is Canis familiaris. Kind of data set: In vivo efficacy against halothane/epinephrine induced arrhythmias in 8 anesthetized dogs at 1 mg/kg. It counts as functional, Canis lupus familiaris. Summed up: as §3
In data set [22] the test system is Canis familiaris. Briefly: In vivo efficacy against halothane/epinephrine induced arrhythmias in 2 anesthetized dogs at 0.3 mg/kg. The class given is functional, Canis lupus familiaris. The method in brief:
as §3

The species named for data set [23] is Mustela putorius furo. Kind of data set: In vitro contractile function in isolated ferret papillary muscle at 10 uM. The class given is functional, Muscle tissue. Summed up:
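Isolated ferret papillary muscle; drug at 10 μM. Read-out is percent change in force of contraction from the control value. Value is the average of n experiments, with the range given.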

Data set [24] is described as follows: Compound was evaluated for lethal dose in rats after intravenous administration; Range is 200-300 mg/kg. The following applies: rat, in vivo. The class given is toxicity, organism-based.
Data set [25] concerns Canis familiaris. Kind of data set: In vivo efficacy against halothane/epinephrine induced arrhythmias in 6 anesthetized dogs at 3 mg/kg. The class given is functional, Canis lupus familiaris. Summed up:
as §3

In data set [26] the test system is Canis familiaris. Kind of data set: In vivo PES efficacy in 9 conscious dogs (PES programmed electrical stimulation protocol). The class given is functional, Canis lupus familiaris. The method in brief:
as §2

The test system of data set [27] is Canis familiaris. Kind of data set: In vivo efficacy against halothane/epinephrine induced arrhythmias in 4 anesthetized dogs at 3 mg/kg. It counts as functional, Canis lupus familiaris. Summed up: as §3

Bounds are passed on as bounds.

The term IC50 denotes the concentration needed to halve the response being measured. Low readings indicate higher potency, high ones lower potency. By inhibition is commonly meant the drop in the measured response relative to a control, in per cent. One may read the half-life as the time in which the quantity being followed falls by half. As usually defined, the bioavailability is dose-corrected exposure relative to a reference, in per cent. Lower therefore signals poor availability. The term LD50 denotes the dose expected to kill half of the subjects tested. Low readings indicate a more toxic substance, high ones a less toxic substance.

Beta-2 adrenergic receptor, sequence (P54833 whole entry): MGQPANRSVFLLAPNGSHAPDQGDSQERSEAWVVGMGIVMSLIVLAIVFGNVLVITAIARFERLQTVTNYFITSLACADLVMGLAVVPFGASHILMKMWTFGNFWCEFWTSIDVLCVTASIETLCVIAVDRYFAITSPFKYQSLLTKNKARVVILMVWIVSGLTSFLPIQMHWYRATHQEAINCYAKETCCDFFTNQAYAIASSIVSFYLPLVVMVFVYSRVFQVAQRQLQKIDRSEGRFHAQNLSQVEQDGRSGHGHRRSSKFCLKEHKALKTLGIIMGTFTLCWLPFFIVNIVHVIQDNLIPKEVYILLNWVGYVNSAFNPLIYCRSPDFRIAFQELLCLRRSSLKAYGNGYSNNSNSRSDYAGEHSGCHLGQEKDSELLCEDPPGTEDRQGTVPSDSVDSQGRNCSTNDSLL

The compound `CS(=O)(=O)Nc1ccc(OC[C@@H](O)CNCCOc2ccc(-n3ccnc3)cc2)cc1.Cl` showed a half-maximal inhibitory concentration (IC50) in data set [1] of 100 µM. Further, the “C20 APD95” value in the data set listed under Canis familiaris [2] came to 0.8 µM. Further, the CO in the data set with Canis familiaris [3] is on record as -32%. Further, the HR with Canis familiaris [4] is reported as -48%. In addition, the minimal effective dose in the data set with Canis familiaris [5] was approximately 0.4 mg/kg. Moreover, the “LV dP/dt” value in the data set on Canis familiaris [6] was -28%. In the data set with Canis familiaris [7], the MAP is -30%. The compound also returned a TPR in the data set on Canis familiaris [8] of 6%. For the same compound, in the data set on Canis familiaris [9], the Coronary flow is reported as -41%. Further, the No. effective in the data set with Canis familiaris [10] was determined as 7; in the data set on Canis familiaris [11], 4; in the data set on Canis familiaris [19], 2. Besides, the Response with Canis familiaris [12] is 10%; in the data set with Canis familiaris [13] it was -25%; in the data set with Canis familiaris [14] it was -64%; in the data set with Canis familiaris [15] it was -45%. For the same compound, in the data set listed under Mustela putorius furo [16], the “Delta F” value came out at 75%. In data set [17], this compound registered an inhibition of 19%. The same compound showed a half-life in data set [18] of 3 h.
Compound `CS(=O)(=O)Nc1ccc(OCC(O)CNCCOc2ccc(-n3ccnc3)cc2)cc1.Cl` (stereo not given) displayed a bioavailability in [20] of 60%. Moreover, in [1], the IC50 turned out to be 47 µM. The “C20 APD95” value in the data set listed under Canis familiaris [2] was found to be 0.4 µM. The CO in the data set on Canis familiaris [3] was -28%. Besides, the HR in the data set with Canis familiaris [4] is reported as -49%. In the data set with Canis familiaris [5], the minimal effective dose is approximately 1 mg/kg. Moreover, the LV dp/dt with Canis familiaris [6] is -38%. Further, the No. effective in the data set with Canis familiaris [21] worked out at 6; in the data set with Canis familiaris [10], 8; in the data set with Canis familiaris [22], 0. Moreover, in the data set with Canis familiaris [7], the MAP is given as -25%. For the same compound, the TPR in the data set on Canis familiaris [8] is reported as 3%. In addition, the Coronary flow in the data set on Canis familiaris [9] is -29%. Besides, the Response in the data set on Canis familiaris [12] was 30%; in the data set with Canis familiaris [13], -0.75%; with Canis familiaris [14], -78%; in the data set on Canis familiaris [15], -74%. Further, the “Delta F” value in the data set listed under Mustela putorius furo [23] is reported as 53%. Also, in data set [24], the LD50 amounted to 200 mg/kg.
As to `CC(C)(COc1ccc(-n2ccnc2)cc1)NCC(O)COc1ccc(NS(C)(=O)=O)cc1.Cl.Cl` (stereo not given), the 50% inhibitory concentration (IC50) in data set [1] amounted to 23 µM. Moreover, the “C20 APD95” value in the data set listed under Canis familiaris [2] came out at 0.5 µM. In the data set listed under Mustela putorius furo [16], the “Delta F” value was 69%.
For `CC(C)NCC(O)c1ccc(NS(C)(=O)=O)cc1` (racemic) [SOTALOL], the “C20 APD95” value in the data set filed under Canis familiaris [2] worked out at 18 µM. For the same compound, the CO with Canis familiaris [3] was -61%. In addition, the HR with Canis familiaris [4] is given as -51%. Besides, in the data set on Canis familiaris [5], the minimal effective dose is approximately 2 mg/kg. Besides, in the data set with Canis familiaris [6], the “LV dP/dt” value is -52%. Also, the No. effective in the data set with Canis familiaris [25] came to 6; in the data set with Canis familiaris [26], 7; with Canis familiaris [11] it was 4. Also, the MAP with Canis familiaris [7] is -42%. In the data set with Canis familiaris [8], this compound yielded a TPR of 78%. Besides, in the data set with Canis familiaris [9], the Coronary flow is on record as -51%. Further, the Response in the data set on Canis familiaris [12] is recorded as -72%; with Canis familiaris [13] it was -42%; in the data set on Canis familiaris [15], -79%.
Compound `Cc1nccn1-c1ccc(OCCNCC(O)COc2ccc(NS(C)(=O)=O)cc2)cc1.O=P(O)(O)O` (stereo not given) registered a half-inhibitory concentration (IC50) in [1] of 57 µM. Besides, the “C20 APD95” value in the data set filed under Canis familiaris [2] stood at 7.3 µM. Further, in the data set listed under Mustela putorius furo [16], the “Delta F” value was 9%.
The corresponding values for `CN(c1ccc(OCC(O)CNCCOc2ccc(-n3ccnc3)cc2)cc1)S(C)(=O)=O.Cl.Cl` (stereo not given) are more than 100 µM, 1.4 µM and -15%.
Consider `CCN(CC)CC(O)COc1ccc(NS(C)(=O)=O)cc1` (stereo not given), for which the “C20 APD95” value in the data set listed under Canis familiaris [2] amounted to 4.8 µM.
Regarding `CCN(CC)CCOc1ccc(-n2ccnc2)cc1`, in the data set listed under Canis familiaris [2], the “C20 APD95” value worked out at 3.4 µM.
`Cc1nccn1-c1ccc(OCCNCC(O)COc2ccc(N(C)S(C)(=O)=O)cc2)cc1` (stereo not given): the IC50 in data set [1] is more than 100 µM. In addition, the “C20 APD95” value in the data set listed under Canis familiaris [2] was more than 30 µM. Besides, in the data set listed under Mustela putorius furo [16], the “Delta F” value is -16%.
`CS(=O)(=O)Nc1ccc(OC[C@H](O)CNCCOc2ccc(-n3ccnc3)cc2)cc1.Cl` showed a half-maximal inhibitory concentration (IC50) in [1] of more than 100 µM. Moreover, in the data set filed under Canis familiaris [2], the “C20 APD95” value was found to be 0.8 µM. The No. effective in the data set with Canis familiaris [27] and in the data set on Canis familiaris [11] was 1 each time. In addition, the Response in the data set with Canis familiaris [12] is 40%; in the data set with Canis familiaris [13] it was 62%; in the data set with Canis familiaris [14], 41%; in the data set on Canis familiaris [15] it was -6%. Moreover, the “Delta F” value in the data set filed under Mustela putorius furo [23] amounted to 27%.

These data come from ChEMBL document CHEMBL1125110, “Synthesis and pharmacological studies of N-[4-[2-hydroxy-3-[[2-[4-(1H-imidazol-1-yl)phenoxy]ethyl]amino]propoxy]phenyl]methanesulfonamide, a novel antiarrhythmic agent with class II and class III activities” (J Med Chem, 1990).
